Where a SMILES comes first, the peptide text is derived from it. [ ]: non-standard residue; d: D form. Aad = N[C@@H](CCCC(=O)O)C(=O)O
What was measured:
[1] = molecular target: T1, Pituitary adenylate cyclase-activating polypeptide type I receptor (Homo sapiens, UniProt P41586); test: Agonist activity at human recombinant PAC1 receptor expressed in CHO cells assessed as PACAP38-induced calcium mobilization by FLIPR assay relative to PACAP38; type: functional, cell-based
Method in brief: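 CHO cells stably expressing recombinant human PAC1, plated 24 h before assay, loaded with fluo-4 AM for 60 min at 37 °C in the dark, then rinsed into HBSS for 15 min at 37 °C. Peptide was added 18 s into a 150 s read (ex 480/em 525 nm), at final concentrations of 1 × 10-12 to 1 × 10^-5 M. Response was normalised to 1 × 10^-5 M PACAP38 on each plate. EC50 and efficacy came from nonlinear regression; 4-10 independent assays in duplicate.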
Target sequence in this assay (P41586 21-468 limits assumed): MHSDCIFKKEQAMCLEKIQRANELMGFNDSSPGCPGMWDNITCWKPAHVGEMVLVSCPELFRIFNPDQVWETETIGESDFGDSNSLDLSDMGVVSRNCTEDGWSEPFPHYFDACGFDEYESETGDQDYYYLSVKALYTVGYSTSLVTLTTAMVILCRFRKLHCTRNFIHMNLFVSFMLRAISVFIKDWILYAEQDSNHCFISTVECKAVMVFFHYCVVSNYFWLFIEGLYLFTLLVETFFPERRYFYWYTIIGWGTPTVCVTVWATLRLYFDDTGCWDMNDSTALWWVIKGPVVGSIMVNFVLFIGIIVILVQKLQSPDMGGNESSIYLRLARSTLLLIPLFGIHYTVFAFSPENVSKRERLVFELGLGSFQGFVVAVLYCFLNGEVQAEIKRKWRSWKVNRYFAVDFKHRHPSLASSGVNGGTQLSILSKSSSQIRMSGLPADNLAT

[2] = molecular target: T1, Pituitary adenylate cyclase-activating polypeptide type I receptor; test: Displacement of [125I]Ac-PACAP27 from human recombinant PAC1 receptor expressed in CHO cells by gamma- counter; type: cell-based
Target sequence in this assay (P41586 whole entry): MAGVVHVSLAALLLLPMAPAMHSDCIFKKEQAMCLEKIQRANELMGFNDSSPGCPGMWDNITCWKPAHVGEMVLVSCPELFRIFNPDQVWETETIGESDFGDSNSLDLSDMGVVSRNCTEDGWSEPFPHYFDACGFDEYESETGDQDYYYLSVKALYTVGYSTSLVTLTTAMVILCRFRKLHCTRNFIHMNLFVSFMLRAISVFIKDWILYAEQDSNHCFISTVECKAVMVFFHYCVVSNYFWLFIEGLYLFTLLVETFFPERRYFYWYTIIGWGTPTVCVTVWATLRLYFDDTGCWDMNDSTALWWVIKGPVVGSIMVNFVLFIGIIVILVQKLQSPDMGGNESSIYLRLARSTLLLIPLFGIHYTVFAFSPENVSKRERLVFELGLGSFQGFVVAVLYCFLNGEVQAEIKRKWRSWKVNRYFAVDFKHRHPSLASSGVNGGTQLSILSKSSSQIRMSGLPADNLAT

[3] = molecular target: T1, Pituitary adenylate cyclase-activating polypeptide type I receptor; test: Agonist activity at human recombinant PAC1 receptor expressed in CHO cells assessed as PACAP38-induced calcium mobilization by FLIPR assay; type: functional, cell-based
Method in brief: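 CHO cells stably expressing recombinant human PAC1, plated 24 h before assay, loaded with fluo-4 AM for 60 min at 37 °C in the dark, then rinsed into HBSS for 15 min at 37 °C. EC50 and efficacy came from nonlinear regression; 4-10 independent assays in duplicate.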
Target sequence in this assay (P41586 whole entry): as above

Emax [1] [%] | IC50 [2] [nM] | EC50 [3] [nM] | Structure (SMILES)
89.2 | 8.5 | 2.3 | CC[C@H](C)[C@H](NC(=O)CNC(=O)[C@H](CC(=O)O)NC(=O)[C@@H]1C[C@@H](O)CN1C(=O)[C@@H](N)Cc1cnc[nH]1)C(=O)N[C@@H](Cc1ccccc1)C(=O)N[C@H](C(=O)N[C@@H](CC(=O)O)C(=O)N[C@@H](CO)C(=O)N[C@@H](Cc1ccc(O)cc1)C(=O)N[C@@H](CO)C(=O)N[C@@H](CCCNC(=N)N)C(=O)N[C@@H](Cc1ccc(O)cc1)C(=O)N[C@@H](CCCNC(=N)N)C(=O)N[C@@H](CCCCN)C(=O)N[C@@H](CCC(N)=O)C(=O)N[C@@H](CCSC)C(=O)N[C@@H](C)C(=O)N[C@H](C(=O)N[C@@H](CCCCN)C(=O)N[C@@H](CCCCN)C(=O)N[C@@H](Cc1ccc(O)cc1)C(=O)N[C@@H](CC(C)C)C(=O)N[C@@H](C)C(=O)N[C@@H](C)C(=O)N[C@H](C(=O)N[C@@H](CC(C)C)C(N)=O)C(C)C)C(C)C)[C@@H](C)O
72 | 1940 | 35 | CC[C@H](C)[C@H](NC(=O)CNC(=O)[C@H](CC(=O)O)NC(=O)[C@H](CO)NC(=O)[C@@H](N)Cc1cnc[nH]1)C(=O)N1c2ccccc2CC1C(=O)N[C@H](C(=O)N[C@@H](CC(=O)O)C(=O)N[C@@H](CO)C(=O)N[C@@H](Cc1ccc(O)cc1)C(=O)N[C@@H](CO)C(=O)N[C@@H](CCCNC(=N)N)C(=O)N[C@@H](Cc1ccc(O)cc1)C(=O)N[C@@H](CCCNC(=N)N)C(=O)N[C@@H](CCCCN)C(=O)N[C@@H](CCC(N)=O)C(=O)N[C@@H](CCSC)C(=O)N[C@@H](C)C(=O)N[C@H](C(=O)N[C@@H](CCCCN)C(=O)N[C@@H](CCCCN)C(=O)N[C@@H](Cc1ccc(O)cc1)C(=O)N[C@@H](CC(C)C)C(=O)N[C@@H](C)C(=O)N[C@@H](C)C(=O)N[C@H](C(=O)N[C@@H](CC(C)C)C(N)=O)C(C)C)C(C)C)[C@@H](C)O (some centres not stated)
105 | 11 | 8.4 | CC[C@H](C)[C@H](NC(=O)CNC(=O)[C@H](CC(=O)O)NC(=O)[C@H](CO)NC(=O)[C@@H](N)Cc1cnc[nH]1)C(=O)N[C@@H](CC1CCCCC1)C(=O)N[C@H](C(=O)N[C@@H](CC(=O)O)C(=O)N[C@@H](CO)C(=O)N[C@@H](Cc1ccc(O)cc1)C(=O)N[C@@H](CO)C(=O)N[C@@H](CCCNC(=N)N)C(=O)N[C@@H](Cc1ccc(O)cc1)C(=O)N[C@@H](CCCNC(=N)N)C(=O)N[C@@H](CCCCN)C(=O)N[C@@H](CCC(N)=O)C(=O)N[C@@H](CCSC)C(=O)N[C@@H](C)C(=O)N[C@H](C(=O)N[C@@H](CCCCN)C(=O)N[C@@H](CCCCN)C(=O)N[C@@H](Cc1ccc(O)cc1)C(=O)N[C@@H](CC(C)C)C(=O)N[C@@H](C)C(=O)N[C@@H](C)C(=O)N[C@H](C(=O)N[C@@H](CC(C)C)C(N)=O)C(C)C)C(C)C)[C@@H](C)O
104 | 4.5 | 1 | CC[C@H](C)[C@H](NC(=O)CNC(=O)[C@H](CC(=O)O)NC(=O)[C@H](CO)NC(=O)[C@@H](N)Cc1cnc[nH]1)C(=O)N[C@@H](Cc1ccc(-c2ccccc2)cc1)C(=O)N[C@H](C(=O)N[C@@H](CC(=O)O)C(=O)N[C@@H](CO)C(=O)N[C@@H](Cc1ccc(O)cc1)C(=O)N[C@@H](CO)C(=O)N[C@@H](CCCNC(=N)N)C(=O)N[C@@H](Cc1ccc(O)cc1)C(=O)N[C@@H](CCCNC(=N)N)C(=O)N[C@@H](CCCCN)C(=O)N[C@@H](CCC(N)=O)C(=O)N[C@@H](CCSC)C(=O)N[C@@H](C)C(=O)N[C@H](C(=O)N[C@@H](CCCCN)C(=O)N[C@@H](CCCCN)C(=O)N[C@@H](Cc1ccc(O)cc1)C(=O)N[C@@H](CC(C)C)C(=O)N[C@@H](C)C(=O)N[C@@H](C)C(=O)N[C@H](C(=O)N[C@@H](CC(C)C)C(N)=O)C(C)C)C(C)C)[C@@H](C)O
70 | 335 | 174 | CC[C@H](C)[C@H](NC(=O)CNC(=O)[C@H](CC(=O)O)NC(=O)[C@H](CO)NC(=O)[C@H](C)N)C(=O)N[C@@H](Cc1ccccc1)C(=O)N[C@H](C(=O)N[C@@H](CC(=O)O)C(=O)N[C@@H](CO)C(=O)N[C@@H](Cc1ccc(O)cc1)C(=O)N[C@@H](CO)C(=O)N[C@@H](CCCNC(=N)N)C(=O)N[C@@H](Cc1ccc(O)cc1)C(=O)N[C@@H](CCCNC(=N)N)C(=O)N[C@@H](CCCCN)C(=O)N[C@@H](CCC(N)=O)C(=O)N[C@@H](CCSC)C(=O)N[C@@H](C)C(=O)N[C@H](C(=O)N[C@@H](CCCCN)C(=O)N[C@@H](CCCCN)C(=O)N[C@@H](Cc1ccc(O)cc1)C(=O)N[C@@H](CC(C)C)C(=O)N[C@@H](C)C(=O)N[C@@H](C)C(=O)N[C@H](C(=O)N[C@@H](CC(C)C)C(N)=O)C(C)C)C(C)C)[C@@H](C)O

Second part, the compound before the results:

Structure (SMILES) | Emax [1] [%] | IC50 [2] [nM] | EC50 [3] [nM]
CC[C@H](C)[C@H](NC(=O)CNC(=O)[C@H](CCCC(=O)O)NC(=O)[C@H](CO)NC(=O)[C@@H](N)Cc1cnc[nH]1)C(=O)N[C@@H](Cc1ccccc1)C(=O)N[C@H](C(=O)N[C@@H](CC(=O)O)C(=O)N[C@@H](CO)C(=O)N[C@@H](Cc1ccc(O)cc1)C(=O)N[C@@H](CO)C(=O)N[C@@H](CCCNC(=N)N)C(=O)N[C@@H](Cc1ccc(O)cc1)C(=O)N[C@@H](CCCNC(=N)N)C(=O)N[C@@H](CCCCN)C(=O)N[C@@H](CCC(N)=O)C(=O)N[C@@H](CCSC)C(=O)N[C@@H](C)C(=O)N[C@H](C(=O)N[C@@H](CCCCN)C(=O)N[C@@H](CCCCN)C(=O)N[C@@H](Cc1ccc(O)cc1)C(=O)N[C@@H](CC(C)C)C(=O)N[C@@H](C)C(=O)N[C@@H](C)C(=O)N[C@H](C(=O)N[C@@H](CC(C)C)C(=O)NCC(=O)N[C@@H](CCCCN)C(=O)N[C@@H](CCCNC(=N)N)C(=O)N[C@@H](Cc1ccc(O)cc1)C(=O)N[C@@H](CCCCN)C(=O)N[C@@H](CCC(N)=O)C(=O)N[C@@H](CCCNC(=N)N)C(=O)N[C@H](C(=O)N[C@@H](CCCCN)C(=O)N[C@@H](CC(N)=O)C(=O)N[C@@H](CCCCN)C(N)=O)C(C)C)C(C)C)C(C)C)[C@@H](C)O (H-HS[Aad]GIFTDSYSRYRKQMAVKKYLAAVLGKRYKQRVKNK-NH2) | 18.2 | 12.5 | 37.6
CC[C@H](C)[C@H](NC(=O)CNC(=O)[C@H](CC(=O)O)NC(=O)[C@H](CO)NC(=O)[C@@H](N)Cc1cnc[nH]1)C(=O)N[C@@H](C)C(=O)N[C@H](C(=O)N[C@@H](CC(=O)O)C(=O)N[C@@H](CO)C(=O)N[C@@H](Cc1ccc(O)cc1)C(=O)N[C@@H](CO)C(=O)N[C@@H](CCCNC(=N)N)C(=O)N[C@@H](Cc1ccc(O)cc1)C(=O)N[C@@H](CCCNC(=N)N)C(=O)N[C@@H](CCCCN)C(=O)N[C@@H](CCC(N)=O)C(=O)N[C@@H](CCSC)C(=O)N[C@@H](C)C(=O)N[C@H](C(=O)N[C@@H](CCCCN)C(=O)N[C@@H](CCCCN)C(=O)N[C@@H](Cc1ccc(O)cc1)C(=O)N[C@@H](CC(C)C)C(=O)N[C@@H](C)C(=O)N[C@@H](C)C(=O)N[C@H](C(=O)N[C@@H](CC(C)C)C(N)=O)C(C)C)C(C)C)[C@@H](C)O | 65.3 | 1330 | 462
CC[C@H](C)[C@H](NC(=O)CNC(=O)[C@H](CCC(=O)O)NC(=O)[C@H](CO)NC(=O)[C@@H](N)Cc1cnc[nH]1)C(=O)N[C@@H](Cc1ccccc1)C(=O)N[C@H](C(=O)N[C@@H](CC(=O)O)C(=O)N[C@@H](CO)C(=O)N[C@@H](Cc1ccc(O)cc1)C(=O)N[C@@H](CO)C(=O)N[C@@H](CCCNC(=N)N)C(=O)N[C@@H](Cc1ccc(O)cc1)C(=O)N[C@@H](CCCNC(=N)N)C(=O)N[C@@H](CCCCN)C(=O)N[C@@H](CCC(N)=O)C(=O)N[C@@H](CCSC)C(=O)N[C@@H](C)C(=O)N[C@H](C(=O)N[C@@H](CCCCN)C(=O)N[C@@H](CCCCN)C(=O)N[C@@H](Cc1ccc(O)cc1)C(=O)N[C@@H](CC(C)C)C(=O)N[C@@H](C)C(=O)N[C@@H](C)C(=O)N[C@H](C(=O)N[C@@H](CC(C)C)C(=O)NCC(=O)N[C@@H](CCCCN)C(=O)N[C@@H](CCCNC(=N)N)C(=O)N[C@@H](Cc1ccc(O)cc1)C(=O)N[C@@H](CCCCN)C(=O)N[C@@H](CCC(N)=O)C(=O)N[C@@H](CCCNC(=N)N)C(=O)N[C@H](C(=O)N[C@@H](CCCCN)C(=O)N[C@@H](CC(N)=O)C(=O)N[C@@H](CCCCN)C(N)=O)C(C)C)C(C)C)C(C)C)[C@@H](C)O (H-HSEGIFTDSYSRYRKQMAVKKYLAAVLGKRYKQRVKNK-NH2) | 87.6 | 7 | 1.5
CC[C@H](C)[C@H](NC(=O)CNC(=O)[C@H](CC(=O)O)NC(=O)[C@H](CO)N(C)C(=O)[C@@H](N)Cc1cnc[nH]1)C(=O)N[C@@H](Cc1ccccc1)C(=O)N[C@H](C(=O)N[C@@H](CC(=O)O)C(=O)N[C@@H](CO)C(=O)N[C@@H](Cc1ccc(O)cc1)C(=O)N[C@@H](CO)C(=O)N[C@@H](CCCNC(=N)N)C(=O)N[C@@H](Cc1ccc(O)cc1)C(=O)N[C@@H](CCCNC(=N)N)C(=O)N[C@@H](CCCCN)C(=O)N[C@@H](CCC(N)=O)C(=O)N[C@@H](CCSC)C(=O)N[C@@H](C)C(=O)N[C@H](C(=O)N[C@@H](CCCCN)C(=O)N[C@@H](CCCCN)C(=O)N[C@@H](Cc1ccc(O)cc1)C(=O)N[C@@H](CC(C)C)C(=O)N[C@@H](C)C(=O)N[C@@H](C)C(=O)N[C@H](C(=O)N[C@@H](CC(C)C)C(=O)NCC(=O)N[C@@H](CCCCN)C(=O)N[C@@H](CCCNC(=N)N)C(=O)N[C@@H](Cc1ccc(O)cc1)C(=O)N[C@@H](CCCCN)C(=O)N[C@@H](CCC(N)=O)C(=O)N[C@@H](CCCNC(=N)N)C(=O)N[C@H](C(=O)N[C@@H](CCCCN)C(=O)N[C@@H](CC(N)=O)C(=O)N[C@@H](CCCCN)C(N)=O)C(C)C)C(C)C)C(C)C)[C@@H](C)O | 87.7 | 9.1 | 110

— ChEMBL document CHEMBL1138520, “Molecular and conformational determinants of pituitary adenylate cyclase-activating polypeptide (PACAP) for activation of the PAC1 receptor” (J Med Chem, 2009)
